Each block holds one compound with its values, some of them ahead of it.
Key:
[1] = system: HEK293 cell line expressing hNOD2 and NFκB-SEAP reporter; test: Human NOD2 signaling HEKBlue reporter assay; assay type: cell-based; conditions: read-out: RIPK2/NOD2 Cell Assay IC50, HEKBlue, 1 ng/mL L18-MDP, mean of two or three determinations ± standard deviation, NI: No inhibition up to 10 μM
Method in brief: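 Cells seeded at 7.5-15x10^3 per well; after 24–48 h switched to HEKBlue detection medium and given an 11-point dose range of test compound together with the stimulant. SEAP read as absorbance at 620 nm after 7–9 h. Media-only background subtracted; % inhibition relative to DMSO/L18-MDP controls; IC50 by non-linear regression.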

[2] = system: XIAP-mediated RIPK2 ubiquitination; conditions: cited from earlier work
RAW264.7 macrophages [3] = conditions: cited from earlier work
U2OS/NOD2 cells = conditions: cited from earlier work
GST-BIR2-cIAP1 and RIPK2 = conditions: cited from earlier work
RAW264.7 macrophages [4] = assay type: cell-based; conditions: at 1 μM; data not shown
[5] = target: Recombinant RIPK2 protein (Homo sapiens, UniProt O43353); test: RIPK2 enzyme assay; assay type: biochemical; conditions: for selectivity for RIPK2 versus ALK2: ratio of ALK2 to RIPK2 kinase IC50
Chain of Recombinant RIPK2 protein (O43353 whole entry): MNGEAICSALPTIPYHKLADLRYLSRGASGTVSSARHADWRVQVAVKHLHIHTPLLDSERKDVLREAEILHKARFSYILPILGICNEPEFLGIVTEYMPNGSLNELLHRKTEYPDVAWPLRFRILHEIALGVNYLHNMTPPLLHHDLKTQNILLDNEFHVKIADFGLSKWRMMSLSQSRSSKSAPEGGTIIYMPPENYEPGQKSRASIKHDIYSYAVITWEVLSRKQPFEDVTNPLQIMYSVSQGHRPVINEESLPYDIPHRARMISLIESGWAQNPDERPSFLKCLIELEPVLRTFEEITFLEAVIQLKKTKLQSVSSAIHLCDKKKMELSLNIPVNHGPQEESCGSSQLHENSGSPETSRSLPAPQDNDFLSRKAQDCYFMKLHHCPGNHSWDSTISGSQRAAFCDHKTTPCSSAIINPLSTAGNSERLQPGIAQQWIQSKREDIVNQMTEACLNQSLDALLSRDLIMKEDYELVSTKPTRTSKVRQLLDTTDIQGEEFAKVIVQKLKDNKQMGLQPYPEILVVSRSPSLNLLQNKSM
Method in brief: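 Started with solution of 100 μM ATP + 1 mg/ml RS repeat peptide, 2 h RT; ADP-Glo luminescence. IC50 by non-linear regression. ALK2: human enzyme, casein 1 mg/mL, γ-33ATP 10 μM, 10 nM–100 μM compound, 30 min, 33P-casein.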

SMILES: CCCS(=O)(=O)Nc1cc(-c2cc(-c3ccc(N4CCNCC4)cc3)cnc2N)cc(OCC)c1OC [Compound 18q, N-(5-(2-Amino-5-(4-(piperazin-1-yl)phenyl)pyridin-3-yl)-3-ethoxy-2-methoxyphenyl)propane-1-sulfonamide]
- IC50 [1]: > 10 µM

SMILES: CCCS(=O)(=O)Nc1cc(-c2cc(-c3ccc(N4CCNCC4)cc3)cnc2N)cc(OC)c1OC [Compound 18p, N-(5-(2-Amino-5-(4-(piperazin-1-yl)phenyl)pyridin-3-yl)-2,3-dimethoxyphenyl)propane-1-sulfonamide]
- XIAP-mediated RIPK2 ubiquitination [2]: blocked
- inhibition of L18-MDP-induced TNFα release (RAW264.7 macrophages [3]): efficient inhibition
- inhibition of L18-MDP-induced CXCL8 production (U2OS/NOD2 cells): efficient inhibition
- interaction between GST-BIR2-cIAP1 and RIPK2 (GST-BIR2-cIAP1 and RIPK2): interfered

SMILES: CCCS(=O)(=O)Nc1cc(-c2cc(-c3ccc(N4CCNCC4)cc3)cnc2N)ccc1O [Compound 18n, N-(5-(2-Amino-5-(4-(piperazin-1-yl)phenyl)pyridin-3-yl)-2-hydroxyphenyl)propane-1-sulfonamide]
- IC50 [1]: > 5 µM

SMILES: COc1cc(-c2cc(-c3ccc(N4CCNCC4)cc3)cnc2C)cc(OC)c1OC [Compound 9a, reference compound]
- IC50 [1]: > 10 µM

SMILES: CCCS(=O)(=O)Nc1cc(-c2cc(-c3ccc(S(C)(=O)=O)cc3)cnc2N)ccc1OC [Compound 18ad, N-(5-(2-Amino-5-(4-(methylsulfonyl)phenyl)pyridin-3-yl)-2-methoxyphenyl)propane-1-sulfonamide]
- IC50 [1]: > 10 µM

- selectivity for RIPK2 versus ALK2 [5]: > 20 fold
SMILES: CCCS(=O)(=O)Nc1cc(-c2cc(-c3ccc(N4CCNCC4)cc3)cnc2N)cc(F)c1OC [Compound 18t, N-(5-(2-Amino-5-(4-(piperazin-1-yl)phenyl)pyridin-3-yl)-3-fluoro-2-methoxyphenyl)propane-1-sulfonamide]
- XIAP-mediated RIPK2 ubiquitination [2]: blocked
- block of RIPK1 and RIPK3 dependent necroptosis (RAW264.7 macrophages [4]): did not block
- inhibition of L18-MDP-induced TNFα release (RAW264.7 macrophages [3]): efficient inhibition
- inhibition of L18-MDP-induced CXCL8 production (U2OS/NOD2 cells): efficient inhibition
- interaction between GST-BIR2-cIAP1 and RIPK2 (GST-BIR2-cIAP1 and RIPK2): interfered

SMILES: CCCS(=O)(=O)Nc1cc(-c2cc(-c3ccccc3S(C)(=O)=O)cnc2N)ccc1OC [Compound 18ab, N-(5-(2-Amino-5-(2-(methylsulfonyl)phenyl)pyridin-3-yl)-2-methoxyphenyl)propane-1-sulfonamide]
- IC50 [1]: > 10 µM

- IC50 [5]: 41 ± 19 nM
- selectivity for RIPK2 versus ALK2 [5]: 86 fold
SMILES: CCCS(=O)(=O)Nc1cc(-c2cc(-c3ccc(N4CCNCC4)cc3)cnc2N)ccc1OC [Compound 18m, N-(5-(2-Amino-5-(4-(piperazin-1-yl)phenyl)pyridin-3-yl)-2-methoxyphenyl)propane-1-sulfonamide]

From PMC7338260 (European journal of medicinal chemistry, 2020)
